Screens: PubChem, Johns Hopkins Ion Channel Center
RGS4 inh: inhibitors of human RGS4. actives 0.45% (n = 310,000). B-score at 10 µM. HEK293 M3R/RGS4 inducible, Fluo-4 calcium flux; active compounds read high; triggered by carbachol at its EC20;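 active means B-score, a plate-corrected calcium signal, over three deviations above library mean, with baseline fluorescence within five deviations of library mean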;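 further: RGS4 expression induced by doxycycline in cells with stable M3 receptor; B-score is computed from the integrated fluorescence ratio over baseline after carbachol; higher B-score means a larger calcium signal and so more RGS4 inhibition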
Target sequence (P49798 whole entry, looked up): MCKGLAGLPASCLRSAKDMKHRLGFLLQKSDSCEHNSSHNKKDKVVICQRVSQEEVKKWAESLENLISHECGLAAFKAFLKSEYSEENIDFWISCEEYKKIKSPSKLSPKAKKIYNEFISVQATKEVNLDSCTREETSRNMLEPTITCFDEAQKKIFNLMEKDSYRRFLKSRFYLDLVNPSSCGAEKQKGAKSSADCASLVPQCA
MrgX1 antag: blocks BAM8-22 activation of human MrgX1 receptor | MRGX1-HEK293 calcium flux, Fluo-4, BAM8-22 antagonism; active compounds read low | B-score at 10 µM | actives 1.3% (n = 310,000);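 active means calcium-response B-score plate-corrected more than 3 library SD below zero, starting fluorescence within 5 deviations, no agonist response on first addition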;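 further: peak minus trough fluorescence over baseline after final BAM8-22 challenge near maximal dose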
Target sequence (Q96LB2 whole entry, looked up): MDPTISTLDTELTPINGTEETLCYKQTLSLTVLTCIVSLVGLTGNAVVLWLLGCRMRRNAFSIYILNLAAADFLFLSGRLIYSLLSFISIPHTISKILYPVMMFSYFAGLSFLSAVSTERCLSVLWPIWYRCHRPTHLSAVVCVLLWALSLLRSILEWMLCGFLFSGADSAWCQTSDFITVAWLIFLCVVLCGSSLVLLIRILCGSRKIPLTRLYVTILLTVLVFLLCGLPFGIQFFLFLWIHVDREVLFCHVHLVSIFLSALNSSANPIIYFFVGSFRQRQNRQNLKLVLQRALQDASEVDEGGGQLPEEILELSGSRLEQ
MrgX1 ag: agonists of human MrgX1 receptor. Q96LB2. MrgX1-HEK293 cells, Fluo-4 calcium fluorescence, agonist mode; active compounds read high. B-score at 10 µM. actives 0.44% (n = 310,000);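 active means calcium response B-score plate-corrected fluorescence ratio at least 3 library SD, with starting fluorescence B-score inside 5 SD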
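Assay system: stable human MrgX1 HEK293 cell line. Quantity: 15,000 cells per well. Schedule: cells plated overnight, dye loaded 0.5 h 37 °C, 0.5 h room temperature. Detection: Fluo-4 NW calcium-flux fluorescence, kinetic read. Read-out basis: peak-minus-minimum fluorescence over baseline, converted to B scores. Control set: positive and negative control wells on each plate.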
MrgX1 allo act: allosterically activates human MrgX1 receptor signaling. actives 0.63% (n = 310,000). MrgX1-HEK293, Fluo-4 calcium flux, FDSS; active compounds read high. AID 588675. Q96LB2. B-score at 10 µM;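 active means plate-corrected calcium response at least 3 library SD above typical, normal starting fluorescence, not activating the receptor alone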;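 further: compound read alongside a low EC10 to EC30 dose of BAM8-22 agonist; peak minus trough fluorescence over baseline measured at the second addition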
RGS4 act: potentiators or activators of RGS4; B-score at 10 µM; actives 0.92% (n = 310,000); HEK293 M3R/inducible RGS4, carbachol calcium flux Fluo4; active compounds read low;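 active means B-score of the integrated calcium signal more than 4 SD below the library mean, with starting fluorescence not abnormally high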;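 further: negative B-score means reduced calcium response which marks RGS4 activation or potentiation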
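test system = M3R-expressing HEK293 line, RGS4 induced by doxycycline | probe or stimulus = carbachol at ECmax as muscarinic agonist stimulus | timing = dye loading 30 min 37 °C, buffer rest 30 min RT | signal = calcium dye Fluo4 fluorescence | evaluation = B score from integrated fluorescence ratio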
RGS4 act valid: confirmation of RGS4 activators; shares compounds with RGS4 act; HEK293 M3R/RGS4 inducible, carbachol calcium flux Fluo4; inhibition, % at 10 µM; actives 89% (n = 1,100); AID 602282;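 active means inhibition above 3 SD of the buffer control wells, cut at about 41% in these data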;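 further: signal is the integrated peak-minus-minimum Fluo4 fluorescence over baseline ratio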
M3R Ca counter: counter-screen for RGS4 activators: effect in non-induced cells; inhibition, % at 10 µM; actives 82% (n = 1,100); shares compounds with RGS4 act; AID 602283; HEK293 M3R non-induced RGS4, Fluo4 calcium flux; after carbachol challenge at its EC90;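 active means inhibition exceeding 3 SD of buffer-only control wells, cut at about 26% in these data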;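 further: percent drop in integrated peak-minus-baseline over baseline Fluo4 ratio after carbachol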
Starred values were filed as active, the others as inactive. Most compounds without a hit are left out; they make up all but 3.5% or so of the library.

`CSc1ccc(S(=O)(=O)N2CCN(Cc3ccc4c(c3)OCO4)CC2)cc1` gave RGS4 inh inactive, MrgX1 antag inactive, MrgX1 ag inactive, MrgX1 allo act inactive, RGS4 act -9.9*, RGS4 act valid 92* and M3R Ca counter 91*.
Screening Cc1cc(/C=C(/C#N)c2nc3ccccc3[nH]2)c(C)n1-c1cc(C(=O)O)cc(C(=O)O)c1 returned RGS4 inh inactive, RGS4 act -7.9*, RGS4 act valid 52* and M3R Ca counter 44*.
For CC(C)N1C[C@@]23C=C[C@@H](O2)C(C(=O)OCc2ccccc2)[C@H]3C1=O (some centres not stated) the results were RGS4 inh inactive, MrgX1 antag inactive, MrgX1 ag inactive, MrgX1 allo act inactive and RGS4 act inactive.
Cc1ncc(CO)c2c1Oc1nc(-c3ccccc3)nc(SCC(=O)N3CCCCC3)c1C2 was read as RGS4 inh inactive, MrgX1 antag inactive, MrgX1 ag inactive, MrgX1 allo act inactive, RGS4 act -7.8*, RGS4 act valid 76* and M3R Ca counter 40*.
Screening COc1ccc([N+](=O)[O-])cc1NC(=O)CSc1nccc(C)n1 returned RGS4 inh inactive, MrgX1 antag inactive, MrgX1 ag inactive, MrgX1 allo act inactive and RGS4 act inactive.
`COc1ccccc1C(=O)Nc1nc(-c2ccc3c(c2)OCCO3)cs1` gave RGS4 inh inactive, MrgX1 antag inactive, MrgX1 ag inactive, MrgX1 allo act inactive, RGS4 act -8.8*, RGS4 act valid 88* and M3R Ca counter 62*.
For CCOC(=O)COc1c(/C=N\O)cc(Cl)cc1OC the results were RGS4 inh inactive, MrgX1 antag inactive, MrgX1 ag inactive, MrgX1 allo act inactive and RGS4 act inactive.
`COc1ccc(Cl)cc1NC(=O)C1COc2ccccc2O1` (configuration not stated) gave RGS4 inh inactive, MrgX1 antag inactive, MrgX1 ag inactive, MrgX1 allo act inactive and RGS4 act inactive.
Cc1cc(N2CCN(c3ccccc3)CC2)nc(-c2ccccc2)n1 was read as RGS4 inh inactive, MrgX1 antag inactive, MrgX1 ag inactive, MrgX1 allo act inactive and RGS4 act inactive.
`Cn1c(SCC(=O)NNC(=O)Nc2ccc(Cl)cc2)nnc1-c1ccccc1` gave RGS4 inh inactive, MrgX1 antag inactive, MrgX1 ag inactive, MrgX1 allo act inactive and RGS4 act inactive.
For COc1cc(-c2ncc3ccccn23)cc(OC)c1OC the results were RGS4 inh inactive, MrgX1 antag inactive, MrgX1 ag inactive, MrgX1 allo act inactive and RGS4 act inactive.
C=CCN1C(=O)/C(=C/c2ccc(OCC(=O)O)cc2)S/C1=N/c1nccs1 was read as RGS4 inh inactive, MrgX1 antag inactive, MrgX1 ag inactive, MrgX1 allo act inactive and RGS4 act inactive.
`CC(C)(C)OC(=O)NC1CC2CCCC(C1)N2Cc1ccccc1` (configuration not stated) gave RGS4 inh inactive, RGS4 act -9.7*, RGS4 act valid 92* and M3R Ca counter 89*.
COc1ccc(CCN2C(=O)CSC2c2ccc(F)cc2)cc1 (configuration not stated) was read as RGS4 inh inactive, MrgX1 antag inactive, MrgX1 ag inactive, MrgX1 allo act inactive and RGS4 act inactive.
Screening COc1ccc(CCNC(=O)C(=O)NCC2CCCN2S(=O)(=O)c2cc(C)ccc2C)cc1 (configuration not stated) returned RGS4 inh inactive, MrgX1 antag inactive, MrgX1 ag inactive, MrgX1 allo act inactive, RGS4 act -9.5*, RGS4 act valid 74* and M3R Ca counter 26*.
Screening COc1ccc(N(C)S(=O)(=O)c2c(C)[nH]c(=O)[nH]c2=O)cc1 returned RGS4 inh inactive, MrgX1 antag inactive, MrgX1 ag inactive, MrgX1 allo act inactive, RGS4 act -8.1*, RGS4 act valid 0 and M3R Ca counter 0.
COc1cc(C=C2C(=O)c3ccccc3C2=O)ccc1O was read as RGS4 inh inactive, MrgX1 antag inactive, MrgX1 ag inactive, MrgX1 allo act inactive and RGS4 act inactive.
Cc1cccc(C)c1C(=NCCCN(C)C)c1ccccc1 was read as RGS4 inh inactive, MrgX1 antag inactive, MrgX1 ag inactive, MrgX1 allo act inactive, RGS4 act -9.4*, RGS4 act valid 92* and M3R Ca counter 80*.
c1ccc2c(c1)CC(N1CCCCC1)c1ccccc1S2 (configuration not stated) was read as RGS4 inh inactive, MrgX1 antag inactive, MrgX1 ag inactive, MrgX1 allo act inactive and RGS4 act inactive.
For Cc1cc(N2CCCCCC2)nc2ccccc12 the results were RGS4 inh inactive, MrgX1 antag inactive, MrgX1 ag inactive, MrgX1 allo act inactive, RGS4 act -10*, RGS4 act valid 92* and M3R Ca counter 48*.
COc1cccc(C(=O)Nc2nnc(-c3ccc(F)cc3)o2)c1 was read as RGS4 inh inactive, MrgX1 antag inactive, MrgX1 ag inactive, MrgX1 allo act inactive and RGS4 act inactive.
Cc1ccccc1N1CCN(CCCN2C(=O)CC(=C(c3ccccc3)c3ccccc3)C2=O)CC1 was read as RGS4 inh inactive, MrgX1 antag inactive, MrgX1 ag inactive, MrgX1 allo act inactive, RGS4 act -8.4*, RGS4 act valid 90* and M3R Ca counter 43*.
CN(C)CCCNC(=O)N1c2ccccc2Sc2ccccc21 was read as RGS4 inh inactive, MrgX1 antag inactive, MrgX1 ag inactive, MrgX1 allo act inactive, RGS4 act -11*, RGS4 act valid 92* and M3R Ca counter 91*.
`Cc1ccc(OC(C)C(=O)Nc2ccc(S(=O)(=O)Nc3nccs3)cc2)cc1` (configuration not stated) gave RGS4 inh inactive, MrgX1 antag inactive, MrgX1 ag inactive, MrgX1 allo act inactive and RGS4 act inactive.
Cc1ccc(O)c(C(=O)c2cnc(/N=C(\N)N(C)C)nc2)c1 was read as RGS4 inh inactive, MrgX1 antag inactive, MrgX1 ag inactive, MrgX1 allo act inactive, RGS4 act -8.8*, RGS4 act valid 90* and M3R Ca counter 69*.
For COc1ccccc1N/C(N)=N/c1nc(C)cc(C)n1 the results were RGS4 inh inactive, MrgX1 antag inactive, MrgX1 ag inactive, MrgX1 allo act inactive and RGS4 act inactive.
